Results: ChEMBL document CHEMBL3244400, “Synthesis of 3,4-dihydro-4-oxothieno[2,3-d]pyrimidine-2-carboxylates, a new series of orally active antiallergy agents” (J Med Chem, 1979)

Experiments:
Type in all cases: functional
[1] = test system: Mast cell; assay: Inhibition of histamine release in Sprague-Dawley rat peritoneal mast cells at 20 uM after 10 mins by fluorimetry relative to control
In short: (§1)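 Peritoneal lavage cells from male Sprague–Dawley rats (200–300 g) were sensitized for 2 h at 37 °C in rat anti-EA serum with heparin. Cells were resuspended in buffered HBSS and challenged with EA. Drug was added together with antigen. After 10 min incubation, histamine was measured fluorimetrically. % inhibition was calculated versus release without drug.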

[2] = test system: Mast cell; assay: Inhibition of histamine release in Sprague-Dawley rat peritoneal mast cells at 5 uM after 10 mins by fluorimetry relative to control; in short: as §1
[3] = test system: Rattus norvegicus; assay: Inhibition of egg albumin-induced allergic bronchospasm in sensitized, spontaneously breathing and anesthesized Harlan-Wistar rat assessed as drop in pulmonary arterial blood pressure at 2 mg/kg, iv administered 1 min prior to antigen challenge (reference value: 36.4 +/- 3.5 %)
In short: (§2)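 Male Harlan-Wistar rats (225–275 g) were sensitized with EA im (1 mg/rat) plus pertussis vaccine ip. After 13–15 days they were urethane-anesthetized (1.5 g/kg ip). Drug was given intraduodenally in methocel or iv in saline, then EA 2 mg/rat iv. Pulmonary ventilation pressure and mean arterial pressure were recorded. Individual responses were compared with a separate vehicle-control group mean; 4–15 rats/group.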

[4] = test system: Rattus norvegicus; assay: Inhibition of egg albumin-induced allergic bronchospasm in sensitized, spontaneously breathing and anesthesized Harlan-Wistar rat assessed as inhibition of control allergic hypotension response at 2 mg/kg, iv administered 1 min prior to antigen challenge; in short: as §2
[5] = test system: Rattus norvegicus; assay: Inhibition of egg albumin-induced allergic bronchospasm in sensitized, spontaneously breathing and anesthesized Harlan-Wistar rat assessed as drop in mean arterial blood pressure at 2 mg/kg, iv administered 1 min prior to antigen challenge (reference value: 49.7+/- 1.9 %); in short: as §2
[6] = test system: Rattus norvegicus; assay: Antiallergic activity against egg albumin-induced anaphylaxis in iv dosed sensitized rat compound administered 15 mins prior to antigen challenge as single dose by passive cutaneous anaphylaxis test
In short: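 Male Sprague–Dawley or Wistar rats (100–150 g) were passively sensitized by two intradermal dilutions of rat anti-egg-albumin serum, which was mainly IgE and raised with EA im (10 mg/kg) plus killed pertussis vaccine iv. After 48 h, drug or vehicle was given. Rats were then challenged iv with EA plus Evans Blue (25 mg/kg each). Spot diameter was read 20–30 min later; ≥5 rats/compound. % inhibition was calculated versus control mean diameter.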

[7] = test system: Rattus norvegicus; assay: Inhibition of egg albumin-induced allergic bronchospasm in sensitized, spontaneously breathing and anesthesized Harlan-Wistar rat assessed as inhibition of control allergic bronchospasm response at 2 mg/kg, iv administered 1 min prior to antigen challenge; in short: as §2
[8] = test system: Mast cell; assay: Inhibition of histamine release in Sprague-Dawley rat peritoneal mast cells at 1.25 uM after 10 mins by fluorimetry relative to control; in short: as §1
[9] = test system: Rattus norvegicus; assay: Inhibition of egg albumin-induced allergic bronchospasm in sensitized, spontaneously breathing and anesthesized Harlan-Wistar rat assessed as drop in pulmonary arterial blood pressure at 6.25 mg/kg administered intraduodenally 15 min prior to antigen challenge (reference value: 32.2 +/- 4.7 %); settings: route intraduodenal; in short: as §2
[10] = test system: Rattus norvegicus; assay: Inhibition of egg albumin-induced allergic bronchospasm in sensitized, spontaneously breathing and anesthesized Harlan-Wistar rat assessed as inhibition of control allergic bronchospasm response at 1.56 mg/kg administered intraduodenally 15 min prior to antigen challenge; settings: route intraduodenal; in short: as §2
[11] = test system: Rattus norvegicus; assay: Inhibition of egg albumin-induced allergic bronchospasm in sensitized, spontaneously breathing and anesthesized Harlan-Wistar rat assessed as drop in mean arterial blood pressure at 50 mg/kg administered intraduodenally 15 min prior to antigen challenge (reference value: 46.3 +/- 3.5 %); settings: route intraduodenal; in short: as §2
[12] = test system: Rattus norvegicus; assay: Inhibition of egg albumin-induced allergic bronchospasm in sensitized, spontaneously breathing and anesthesized Harlan-Wistar rat assessed as drop in mean arterial blood pressure at 12.5 mg/kg administered intraduodenally 15 min prior to antigen challenge (reference value: 46.3 +/- 3.5 %); settings: route intraduodenal; in short: as §2
[13] = test system: Rattus norvegicus; assay: Inhibition of egg albumin-induced allergic bronchospasm in sensitized, spontaneously breathing and anesthesized Harlan-Wistar rat assessed as inhibition of control allergic hypotension response at 12.5 mg/kg administered intraduodenally 15 min prior to antigen challenge; settings: route intraduodenal; in short: as §2
[14] = test system: Rattus norvegicus; assay: Inhibition of egg albumin-induced allergic bronchospasm in sensitized, spontaneously breathing and anesthesized Harlan-Wistar rat assessed as drop in pulmonary arterial blood pressure at 50 mg/kg administered intraduodenally 15 min prior to antigen challenge (reference value: 32.2 +/- 4.7 %); settings: route intraduodenal; in short: as §2
[15] = test system: Rattus norvegicus; assay: Inhibition of egg albumin-induced allergic bronchospasm in sensitized, spontaneously breathing and anesthesized Harlan-Wistar rat assessed as inhibition of control allergic bronchospasm response at 50 mg/kg administered intraduodenally 15 min prior to antigen challenge; settings: route intraduodenal; in short: as §2
[16] = test system: Rattus norvegicus; assay: Inhibition of egg albumin-induced allergic bronchospasm in sensitized, spontaneously breathing and anesthesized Harlan-Wistar rat assessed as inhibition of control allergic bronchospasm response at 3.125 mg/kg administered intraduodenally 15 min prior to antigen challenge; settings: route intraduodenal; in short: as §2
[17] = test system: Rattus norvegicus; assay: Inhibition of egg albumin-induced allergic bronchospasm in sensitized, spontaneously breathing and anesthesized Harlan-Wistar rat assessed as inhibition of control allergic hypotension response at 6.25 mg/kg administered intraduodenally 15 min prior to antigen challenge; settings: route intraduodenal; in short: as §2
[18] = test system: Rattus norvegicus; assay: Inhibition of egg albumin-induced allergic bronchospasm in sensitized, spontaneously breathing and anesthesized Harlan-Wistar rat assessed as inhibition of control allergic hypotension response compound administered intraduodenally 15 min prior to antigen challenge; settings: in the assay text read “bronchospasm response” for “hypotension response”; in short: as §2
[19] = test system: Rattus norvegicus; assay: Inhibition of egg albumin-induced allergic bronchospasm in sensitized, spontaneously breathing and anesthesized Harlan-Wistar rat assessed as drop in pulmonary arterial blood pressure at 3.125 mg/kg administered intraduodenally 15 min prior to antigen challenge (reference value: 32.2 +/- 4.7 %); settings: route intraduodenal; in short: as §2
[20] = test system: Rattus norvegicus; assay: Inhibition of egg albumin-induced allergic bronchospasm in sensitized, spontaneously breathing and anesthesized Harlan-Wistar rat assessed as inhibition of control allergic bronchospasm response compound administered intraduodenally 15 min prior to antigen challenge; in short: as §2
[21] = test system: Rattus norvegicus; assay: Inhibition of egg albumin-induced allergic bronchospasm in sensitized, spontaneously breathing and anesthesized Harlan-Wistar rat assessed as drop in mean arterial blood pressure at 6.25 mg/kg administered intraduodenally 15 min prior to antigen challenge (reference value: 46.3 +/- 3.5 %); settings: route intraduodenal; in short: as §2
[22] = test system: Rattus norvegicus; assay: Inhibition of egg albumin-induced allergic bronchospasm in sensitized, spontaneously breathing and anesthesized Harlan-Wistar rat assessed as drop in mean arterial blood pressure at 3.125 mg/kg administered intraduodenally 15 min prior to antigen challenge (reference value: 46.3 +/- 3.5 %); settings: route intraduodenal; in short: as §2
[23] = test system: Rattus norvegicus; assay: Inhibition of egg albumin-induced allergic bronchospasm in sensitized, spontaneously breathing and anesthesized Harlan-Wistar rat assessed as inhibition of control allergic hypotension response at 3.125 mg/kg administered intraduodenally 15 min prior to antigen challenge; settings: route intraduodenal; in short: as §2
[24] = test system: Rattus norvegicus; assay: Inhibition of egg albumin-induced allergic bronchospasm in sensitized, spontaneously breathing and anesthesized Harlan-Wistar rat assessed as drop in mean arterial blood pressure at 1.56 mg/kg administered intraduodenally 15 min prior to antigen challenge (reference value: 46.3 +/- 3.5 %); settings: route intraduodenal; in short: as §2
[25] = test system: Rattus norvegicus; assay: Inhibition of egg albumin-induced allergic bronchospasm in sensitized, spontaneously breathing and anesthesized Harlan-Wistar rat assessed as inhibition of control allergic bronchospasm response at 6.25 mg/kg administered intraduodenally 15 min prior to antigen challenge; settings: route intraduodenal; in short: as §2
[26] = test system: Rattus norvegicus; assay: Inhibition of egg albumin-induced allergic bronchospasm in sensitized, spontaneously breathing and anesthesized Harlan-Wistar rat assessed as drop in pulmonary arterial blood pressure at 1.56 mg/kg administered intraduodenally 15 min prior to antigen challenge (reference value: 32.2 +/- 4.7 %); settings: route intraduodenal; in short: as §2
[27] = test system: Rattus norvegicus; assay: Inhibition of egg albumin-induced allergic bronchospasm in sensitized, spontaneously breathing and anesthesized Harlan-Wistar rat assessed as inhibition of control allergic hypotension response at 50 mg/kg administered intraduodenally 15 min prior to antigen challenge; settings: route intraduodenal; in short: as §2
[28] = test system: Rattus norvegicus; assay: Inhibition of egg albumin-induced allergic bronchospasm in sensitized, spontaneously breathing and anesthesized Harlan-Wistar rat assessed as inhibition of control allergic hypotension response at 1.56 mg/kg administered intraduodenally 15 min prior to antigen challenge; settings: route intraduodenal; in short: as §2
[29] = test system: Rattus norvegicus; assay: Inhibition of egg albumin-induced allergic bronchospasm in sensitized, spontaneously breathing and anesthesized Harlan-Wistar rat assessed as inhibition of control allergic bronchospasm response at 12.5 mg/kg administered intraduodenally 15 min prior to antigen challenge; settings: route intraduodenal; in short: as §2
[30] = test system: Rattus norvegicus; assay: Inhibition of egg albumin-induced allergic bronchospasm in sensitized, spontaneously breathing and anesthesized Harlan-Wistar rat assessed as drop in pulmonary arterial blood pressure at 12.5 mg/kg administered intraduodenally 15 min prior to antigen challenge (reference value: 32.2 +/- 4.7 %); settings: route intraduodenal; in short: as §2

Compound `O=C([O-])c1cc(=O)c2c(OCC(O)COc3cccc4oc(C(=O)[O-])cc(=O)c34)cccc2o1.[Na+].[Na+]` [CROMOLYN SODIUM] has an inhibition at 20 µM [1] of 75%, an inhibition at 5 µM [2] of 50% and an inhibition in vivo at 2 mg/kg [3] of 13%. It also gave an inhibition in vivo at 2 mg/kg [4] of 22.4%, an inhibition in vivo at 2 mg/kg [5] of 38.8% and an ED50 [6] of 0.6 mg/kg. It also gave an inhibition in vivo at 2 mg/kg [7] of 63.8% and an inhibition at 1.25 µM [8] of 20%.
`CCCCCCc1sc2nc(C(=O)[O-])nc([O-])c2c1C.O.[Na+].[Na+]` showed an inhibition in vivo at 6.25 mg/kg [9] of 28%, an inhibition in vivo at 1.56 mg/kg [10] of 9.4% and an inhibition in vivo at 50 mg/kg [11] of 45%. It also gave an inhibition in vivo at 12.5 mg/kg [12] of 55.2%, an inhibition in vivo at 12.5 mg/kg [13] of 0% and an inhibition in vivo at 50 mg/kg [14] of 14%. It also gave an inhibition in vivo at 50 mg/kg [15] of 61.2%, an inhibition in vivo at 3.125 mg/kg [16] of 28.3% and an inhibition in vivo at 6.25 mg/kg [17] of 28.8%. The inhibition [18] was “Dose-dependent effect”, the ED50 ([18]; intraduodenal) was 3.8 mg/kg and the inhibition in vivo at 3.125 mg/kg [19] was 27.6%. The inhibition [20] was “Dose-dependent effect”, the ED50 ([20]; intraduodenal) was 3.8 mg/kg and the inhibition in vivo at 6.25 mg/kg [21] was 38.4%. The inhibition in vivo at 3.125 mg/kg [22] was 47.6%, the inhibition in vivo at 3.125 mg/kg [23] was 15.4% and the inhibition in vivo at 1.56 mg/kg [24] was 63.8%. For the same compound, the inhibition in vivo at 6.25 mg/kg [25] was 34.2%, the inhibition in vivo at 1.56 mg/kg [26] was 42% and the inhibition in vivo at 50 mg/kg [27] was 14%. For the same compound, the inhibition in vivo at 1.56 mg/kg [28] was 0%, the inhibition in vivo at 12.5 mg/kg [29] was 41% and the inhibition in vivo at 12.5 mg/kg [30] was 21.6%.
